Assay results as given in ChEMBL document CHEMBL1208769, “Anti-T. cruzi activities and QSAR studies of 3-arylquinoxaline-2-carbonitrile di-N-oxides” (Bioorg Med Chem Lett, 2010).

How the values were obtained:
Trypanosoma cruzi [1] = assay: Antitrypanosomal activity against Trypanosoma cruzi Tulahuen 2 epimastigotes assessed as inhibition of parasite growth at 25 uM relative to control; format: functional; settings: read-out: GI
How it was run: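 Epimastigotes of T. cruzi Tulahuen 2 strain exposed to compound at 25 µM. Growth inhibition is given as percentage relative to untreated parasites. Values are means of three separate experiments, SD under 10%.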

[2] = Octanol-water partition coefficient of the compound; format: physicochemical
Trypanosoma cruzi [3] = assay: Antitrypanosomal activity against Trypanosoma cruzi Tulahuen 2 epimastigotes; format: functional, organism-based

Row | logP [2] | IC50 (Trypanosoma cruzi [3]) | Structure (SMILES) | inhibition of growth at 25 µM (Trypanosoma cruzi [1])
1 | 1.38 | 13.1 µM | N#Cc1c(-c2ccco2)[n+]([O-])c2cc(F)c(F)cc2[n+]1[O-] | 70.7%
2 | 2.35 | 18.1 µM | N#Cc1c(-c2ccccc2)[n+]([O-])c2ccc(Cl)cc2[n+]1[O-] | 97.8%
3 | 2.48 | 17.4 µM | Cc1ccc2c(c1)[n+]([O-])c(C#N)c(-c1ccc(F)cc1)[n+]2[O-] | 83.8%
4 | 2.23 | 15.2 µM | N#Cc1c(-c2ccc(F)cc2)[n+]([O-])c2ccccc2[n+]1[O-] | 82.8%
5 | 2.33 | 22.1 µM | Cc1cc2c(cc1C)[n+]([O-])c(-c1ccccc1)c(C#N)[n+]2[O-] | 97.4%
6 | 2.57 | 21.2 µM | Cc1ccc(-c2c(C#N)[n+]([O-])c3cc(C)c(C)cc3[n+]2[O-])cc1 | 98.2%
7 | 2.74 | 36.6 µM | N#Cc1c(-c2ccc(F)cc2)[n+]([O-])c2cc(F)c(F)cc2[n+]1[O-] | 29.4%
8 | 2.87 | 15.3 µM | N#Cc1c(-c2ccccc2)[n+]([O-])c2cc(Cl)c(Cl)cc2[n+]1[O-] | 90%
9 | 3.22 | 9.2 µM | N#Cc1c(-c2ccc(Cl)cc2)[n+]([O-])c2ccc(C(F)(F)F)cc2[n+]1[O-] | 100%
10 | 2.45 | 9.9 µM | N#Cc1c(-c2ccc(OC(F)(F)F)cc2)[n+]([O-])c2cc(F)c(F)cc2[n+]1[O-] | 74.4%
11 | 3.1 | 14.9 µM | N#Cc1c(-c2ccc(F)cc2)[n+]([O-])c2ccc(C(F)(F)F)cc2[n+]1[O-] | 100%
12 | 1.97 | 14.6 µM | COc1ccc2c(c1)[n+]([O-])c(C#N)c(-c1ccc(F)cc1)[n+]2[O-] | 84.2%
13 | 2.18 | 10.7 µM | Cc1ccc2c(c1)[n+]([O-])c(C#N)c(-c1ccc(OC(F)(F)F)cc1)[n+]2[O-] | 75.1%
14 | 2.95 | 12.3 µM | Cc1ccc(-c2c(C#N)[n+]([O-])c3cc(C(F)(F)F)ccc3[n+]2[O-])cc1 | 114%
15 | 3.1 | 14.6 µM | Cc1ccc(-c2c(C#N)[n+]([O-])c3cc(Cl)c(Cl)cc3[n+]2[O-])cc1 | 95.6%
16 | 2.41 | 10.6 µM | Cc1cc2c(cc1C)[n+]([O-])c(-c1ccc(OC(F)(F)F)cc1)c(C#N)[n+]2[O-] | 79.8%
17 | 0.354 | > 25 µM | COc1ccc2c(c1)[n+]([O-])c(C#N)c(-c1ccco1)[n+]2[O-] | 33.4%
18 | 1.84 | 66.6 µM | N#Cc1c(-c2ccccc2)[n+]([O-])c2ccccc2[n+]1[O-] | 36.9%
19 | 2.87 | 15.3 µM | N#Cc1c(-c2ccc(Cl)cc2)[n+]([O-])c2ccc(Cl)cc2[n+]1[O-] | 97.5%
20 | 2.45 | 8.3 µM | N#Cc1c(-c2ccc(OC(F)(F)F)cc2)[n+]([O-])c2ccc(Cl)cc2[n+]1[O-] | 89.1%
21 | 2.74 | 13.4 µM | N#Cc1c(-c2ccc(Cl)cc2)[n+]([O-])c2ccc(F)cc2[n+]1[O-] | 85.4%
22 | 1.82 | 18.9 µM | COc1ccc(-c2c(C#N)[n+]([O-])c3cc(C)ccc3[n+]2[O-])cc1 | 94.6%
23 | 2.98 | 11.3 µM | N#Cc1c(-c2ccc(F)cc2)[n+]([O-])c2cc(Cl)c(Cl)cc2[n+]1[O-] | 85.3%
24 | 3.1 | 13.8 µM | N#Cc1c(-c2ccc(Cl)cc2)[n+]([O-])c2cc(Cl)c(Cl)cc2[n+]1[O-] | 89.8%

Row | Structure (SMILES) | logP [2] | IC50 (Trypanosoma cruzi [3]) | inhibition of growth at 25 µM (Trypanosoma cruzi [1])
25 | CC1CS(=O)(=O)CCN1/N=C/c1ccc([N+](=O)[O-])o1 (centres undefined) [NIFURTIMOX] | -0.746 |  | 100%
